Experimental data as given in PubChem BioAssay.
Inconclusive results are not listed.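 Rule for the calls, unless noted: active = viability at or below 27.92% in each of two runs, the all-compound median minus 4 SD; inconclusive = no clear call, values can overlap the other calls; inactive = the rest.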

Tests used:
[1] = OD615 S. cerevisiae growth inhibition, permissive medium, pilot counter-assay, permissive growth control for S. cerevisiae lifespan shortening project (AID 705;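 active = growth inhibition above 25% in both replicates, a cutoff set 3 SD above the mean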); conditions: OD615, 24 h, at 10 µM, stronger effect = higher value
Summary of the method: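 Test system: Saccharomyces cerevisiae strain carrying genetically modified DeaD replicative-lifespan system; buffer or medium: SC raffinose/galactose permissive medium; dosing: one dose 10 µM, DMSO 0.25% final; times: 24 h exposure, 30 °C; measured by: OD at 615 nm; read-out basis: growth inhibition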

[2] = Restrictive medium S. cerevisiae growth inhibition, OD615, pilot screen of yeast lifespan reduction project, restrictive growth control (AID 706;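 active = growth inhibition above a set limit, 3 SD over mean compound inhibition, in both replicates, cut at about 43% in these data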;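 note: modified DeaD lifespan yeast strain shifted to restrictive glucose medium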); conditions: OD615, 48 h, at 10 µM, stronger effect = higher value
Summary of the method: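 material = engineered S. cerevisiae DeaD strain | buffer or medium = glucose-based CSMM-D restrictive medium | dosing = one concentration, 10 µM final, 0.25% DMSO | schedule = 4 h pre-growth plus 48 h compound exposure, 30 °C | detection = OD615 absorbance reading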

[3] = viability gain of MRP-1-high H69AR cells under doxorubicin, pilot screen, MRP-1 activator project, CellTiter-Glo, duplicate (AID 807;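 active = viability increase at or above a cutoff of the median across tested compounds plus 3 SD, cut at about 8.5% in these data, passing the limit was not always enough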;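 note: compound pretreatment 18-22 h then 72 h combined with doxorubicin; 0% = doxorubicin alone and 100% = vehicle without doxorubicin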); conditions: H69AR viability with doxorubicin, CellTiter-Glo luminescence; at 10 µM; stronger effect = higher value
[4] = growth suppression of beta-catenin knockout HCT116, pilot screen, human colon tumor cells (AID 823;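 active = cell viability at or below a set limit in both duplicate runs, the limit being the all-compound median minus 4 SD, cut at about 23% in these data, passing the limit was not always enough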;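 note: 0% = wells killed by 20 µM Hyamine and 100% = untreated DMSO cell wells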); conditions: CellTiter-Glo, 60 h, at 10 µM, stronger effect = lower value
[5] = growth suppression of PTEN-deleted HCT116, pilot screen, cell-based, HCT116 clonal line, CellTiter-Glo (AID 824); conditions: 60 h, at 10 µM, stronger effect = lower value;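 note: 0% = 20 µM Hyamine control and 100% = vehicle cell control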
[6] = inhibitors of the yeast RAM network, pilot screen, dse1pr::URA3 reporter, 5-FOA selection (AID 869;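 active = inhibition over a set limit, the all-compound mean plus 3 SD, in both replicate runs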;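 note: 0% = DMSO wells with no growth and 100% = 10 µM 1-NA-PP1 with full growth; RAM network block rescues cells from 5-FOA so hits raise OD615 growth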); conditions: S. cerevisiae dse1pr::URA3 5-FOA growth, OD615, 2 d; at 10 µM; stronger effect = higher value; strain carries analog-sensitive mutant Cbk1 kinase
[7] = RAM signaling pathway blockade in yeast – S. cerevisiae, Pdr1DBD-CYC8 efflux-inhibited sensitized strain, primary screen (AID 1298;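 active = RAM network inhibition above 8.4% in each of two replicates, 3 SD over the compound average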;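 note: 0% = DMSO untreated cells without growth and 100% = 10 µM 1-NA-PP1 full growth; higher means more yeast growth rescued from 5-FOA killing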); conditions: S. cerevisiae cbk1-as DSE1-URA3 strain, 5-FOA growth OD615, 2 d; at 50 µM; stronger effect = higher value

O=C(c1ccc(Br)o1)N1CCN=C1SCc1cccnc1
inactive: growth inhibition [1] -14.4% | growth inhibition [2] -6.34% | viability increase [3] 2.52% | viability [4] 90.4% | viability [5] 87.6% | inhibition [6] 2.11% | RAM network inhibition [7] 3.23%

O=C(c1ccc(CS(=O)(=O)c2ccc(Br)cc2)o1)N1CCOCC1
inactive: growth inhibition [1] -10.2% | growth inhibition [2] -12.6% | viability increase [3] -0.67% | viability [4] 104% | viability [5] 97.3% | inhibition [6] 2.23% | RAM network inhibition [7] 0.1%

COc1cc(C2N(c3ccc(Cl)cc3)C(=O)C3CCCN32)cc(OC)c1OC (configuration not stated)
inactive: growth inhibition [1] -6.9% | growth inhibition [2] -0.835% | viability increase [3] -2.09% | viability [4] 101% | viability [5] 97.6% | inhibition [6] 2.28% | RAM network inhibition [7] 0.21%

COc1cccc(C2c3c(oc4ccccc4c3=O)C(=O)N2c2ccccn2)c1 (configuration not stated)
inactive: growth inhibition [1] -2.5% | growth inhibition [2] -15.9% | viability increase [3] 0.48% | viability [4] 92.4% | viability [5] 97.2% | inhibition [6] 0.28% | RAM network inhibition [7] 4.39%

CCOc1ccc(C2CC(=O)NC(SC)=C2C#N)cc1 (configuration not stated)
inactive: growth inhibition [1] -15.8% | growth inhibition [2] -15.5% | viability increase [3] -2.65% | viability [4] 104% | viability [5] 94.9% | inhibition [6] 0.595% | RAM network inhibition [7] 6.38%

N#Cc1ccc(N2CCN(C(=O)c3cccc(F)c3)CC2)c(F)c1
inactive: growth inhibition [1] 6.81% | growth inhibition [2] 4.18% | viability increase [3] -2.03% | viability [4] 98.4% | viability [5] 87.8% | inhibition [6] 2.12% | RAM network inhibition [7] 0.57%

COC(=O)C1=C(C)Nc2ccc(C)cc2S1
inactive: growth inhibition [1] 14.1% | growth inhibition [2] 29.2% | viability increase [3] -2.27% | viability [4] 98.8% | viability [5] 100% | inhibition [6] 1.25% | RAM network inhibition [7] 3.11%

CCCNc1nc2c(c(=O)[nH]c(=O)n2C)n1CCc1ccccc1
inactive: growth inhibition [1] -3.82% | growth inhibition [2] 0.97% | viability increase [3] -1.3% | viability [4] 112% | viability [5] 103% | inhibition [6] 1.56% | RAM network inhibition [7] 5.88%

c1cnc(N2CCSCC2)nc1
inactive: growth inhibition [1] 2.61% | growth inhibition [2] 2.42% | viability increase [3] -2.73% | viability [4] 104% | viability [5] 101% | inhibition [6] 0.69% | RAM network inhibition [7] 3.1%

CCCC(NS(=O)(=O)c1ccc(OC)cc1)C(=O)O (configuration not stated)
inactive: growth inhibition [1] -8.86% | growth inhibition [2] -7.75% | viability increase [3] -1.16% | viability [4] 90.1% | viability [5] 95.4% | inhibition [6] 1.29% | RAM network inhibition [7] 3.19%

COc1ccc(C2CC(=O)C=C(NCC3CCCO3)C2)cc1 (configuration not stated)
inactive: growth inhibition [1] -10.4% | growth inhibition [2] -1.65% | viability increase [3] -0.23% | viability [4] 96.2% | viability [5] 100% | inhibition [6] 1.43% | RAM network inhibition [7] 1.32%

Cc1oc(-c2cccc(Cl)c2)nc1CN1CCCC(C(=O)NC(C)c2ccc3c(c2)OCCO3)C1 (configuration not stated)
inactive: growth inhibition [1] -7.17% | growth inhibition [2] -16.3% | viability increase [3] -4.74% | viability [4] 33.7% | viability [5] 37.5% | inhibition [6] 2.46% | RAM network inhibition [7] 5.6%

O=C(O)[C@@H](c1ccccc1)N1Cc2ccccc2C1=O
inactive: growth inhibition [1] 2.66% | growth inhibition [2] -13.5% | viability increase [3] -0.32% | viability [4] 104% | viability [5] 96.7% | inhibition [6] 1.13% | RAM network inhibition [7] 1.56%

N#CCCN1CCN(S(=O)(=O)c2ccc(S(=O)(=O)NCC3CCCO3)cc2)CC1 (configuration not stated)
inactive: growth inhibition [1] -1.2% | growth inhibition [2] 5.28% | viability increase [3] 0.55% | viability [4] 105% | viability [5] 104% | inhibition [6] 0.51% | RAM network inhibition [7] -2.15%

Cc1sc(NC(=O)CCCC(=O)O)c(C#N)c1C
inactive: growth inhibition [1] -0.59% | growth inhibition [2] 16.8% | viability increase [3] -1.9% | viability [4] 99.4% | viability [5] 99% | inhibition [6] 1.27% | RAM network inhibition [7] 3.31%

CCn1c(=NC(=O)c2ccc(N3C(=O)CCC3=O)cc2)sc2c(OC)ccc(OC)c21
inactive: growth inhibition [1] -5.79% | growth inhibition [2] -11.5% | viability increase [3] -0.73% | viability [4] 97.9% | viability [5] 92.7% | inhibition [6] 1.86% | RAM network inhibition [7] 8.5%

O=C(Cc1ccccc1)n1nc(-c2ccccc2)nc1NCc1ccco1
inactive: growth inhibition [1] -16.6% | growth inhibition [2] -14.8% | viability increase [3] -2.03% | viability [4] 99.5% | viability [5] 98.1% | inhibition [6] 1.27% | RAM network inhibition [7] 4.38%

O=C(Cn1c(=O)oc2cc(S(=O)(=O)N3CCOCC3)ccc21)N1CCc2ccccc2C1
inactive: growth inhibition [1] -5.1% | growth inhibition [2] -8.57% | viability increase [3] -2.45% | viability [4] 103% | viability [5] 93.8% | inhibition [6] 2.44% | RAM network inhibition [7] 4.35%

CCOc1ccc(-c2cc(CCCC(=O)NCc3cccnc3)no2)cc1
inactive: growth inhibition [1] 0.205% | growth inhibition [2] 12.9% | viability increase [3] -3.69% | viability [4] 82.2% | viability [5] 92.9% | inhibition [6] 0.54% | RAM network inhibition [7] 2.74%

COc1ccc(C/C(O)=C(\C#N)c2nc3ccccc3[nH]2)cc1OC
inactive: growth inhibition [1] -4.85% | growth inhibition [2] 0.74% | viability increase [3] -1.93% | viability [4] 90.7% | viability [5] 87.7% | inhibition [6] 0.175% | RAM network inhibition [7] 3.13%

Cn1cnnc1SCCC(=O)Nc1ccccc1
inactive: growth inhibition [1] 6.46% | growth inhibition [2] 0.795% | viability increase [3] -1.01% | viability [4] 101% | viability [5] 99.5% | inhibition [6] 1.14% | RAM network inhibition [7] 2.5%

Cn1c2ccccc2c2c(C(=O)O)cn(C3CCCC3)c(=O)c21
inactive: growth inhibition [1] 3.4% | growth inhibition [2] 1.83% | viability increase [3] -3.21% | viability [4] 91.4% | viability [5] 91.7% | inhibition [6] 1.46% | RAM network inhibition [7] 4.9%

O=C(Nc1ccccc1)C1CC=CCC1C(=O)OCC1CCCO1 (configuration not stated)
inactive: growth inhibition [1] -9.52% | growth inhibition [2] -20.7% | viability increase [3] 0.15% | viability [4] 102% | viability [5] 102% | inhibition [6] 2.69% | RAM network inhibition [7] 0.98%

Clc1ccc(-c2nnn(Cc3nc4ccccc4s3)n2)cc1
inactive: growth inhibition [1] -2.44% | growth inhibition [2] -17.7% | viability increase [3] -2.27% | viability [4] 92.6% | viability [5] 96.6% | inhibition [6] 0.615% | RAM network inhibition [7] 2.46%

CC(C)CCNC(=O)C1C2C=CC3(CN(Cc4ccccc4Cl)C(=O)C13)O2 (configuration not stated)
inactive: growth inhibition [1] -8.87% | growth inhibition [2] -13.5% | viability increase [3] -3.35% | viability [4] 103% | viability [5] 98.3% | inhibition [6] 0.82% | RAM network inhibition [7] 8.03%

CC(C)(C)N1C(=O)c2ccc(C(=O)Nc3nccs3)cc2C1=O
inactive: growth inhibition [1] -7.12% | growth inhibition [2] -7.02% | viability increase [3] -0.27% | viability [4] 106% | viability [5] 103% | inhibition [6] 0.64% | RAM network inhibition [7] 0.63%

CCN(CC)S(=O)(=O)c1ccc(C(=O)OCC(=O)N2CCN(C(=O)c3ccco3)CC2)cc1
inactive: growth inhibition [1] -8.4% | growth inhibition [2] -3.91% | viability increase [3] 0.34% | viability [4] 89.7% | viability [5] 93.6% | inhibition [6] 1.86% | RAM network inhibition [7] 1.24%

O=C(c1ccc(F)cc1)c1cn[nH]c1-c1ccccc1O
inactive: growth inhibition [1] -15.3% | growth inhibition [2] -15.9% | viability increase [3] -1.5% | viability [4] 99.5% | viability [5] 94.9% | inhibition [6] 2.42% | RAM network inhibition [7] 4.4%

CCC(C)N1C(=O)CCC1C(=O)NCc1ccc2c(c1)OCO2 (configuration not stated)
inactive: growth inhibition [1] -0.51% | growth inhibition [2] -0.82% | viability increase [3] -3.05% | viability [4] 102% | viability [5] 97.2% | inhibition [6] 2.33% | RAM network inhibition [7] 4.46%

COc1ccc(Cn2c(=O)[nH]c3cc(C(=O)N4CCN(Cc5ccccc5)CC4)ccc3c2=O)cc1
inactive: growth inhibition [1] 1.4% | growth inhibition [2] -4.04% | viability increase [3] 1.49% | viability [4] 36.3% | viability [5] 49.7% | inhibition [6] 0.835% | RAM network inhibition [7] 1.57%

O=C(O)c1ccc2c(c1)N(Cc1cccc(F)c1)C(=O)CS2
inactive: growth inhibition [1] 2.4% | growth inhibition [2] -0.16% | viability increase [3] 0.93% | viability [4] 102% | viability [5] 102% | inhibition [6] 0.2% | RAM network inhibition [7] 1.36%

CCOC(=O)N1CCN(CC(=O)Nc2cc(OCC)ccc2OCC)CC1
inactive: growth inhibition [1] -8.3% | growth inhibition [2] -19.7% | viability increase [3] -6.22% | viability [4] 91.2% | viability [5] 93.8% | inhibition [6] 2.08% | RAM network inhibition [7] 7.52%

O=C(c1ccccc1)c1ccc(OC(=O)N2CCOCC2)cc1
inactive: growth inhibition [1] -7.92% | growth inhibition [2] 4.65% | viability increase [3] 1.36% | viability [4] 109% | viability [5] 90.7% | inhibition [6] 1.49% | RAM network inhibition [7] 8.53%

COc1ccc(C(=O)Nc2cc(=O)n(C)c(=O)n2C)cc1OC
inactive: growth inhibition [1] -0.79% | growth inhibition [2] 6.3% | viability increase [3] -1.84% | viability [4] 104% | viability [5] 94.2% | inhibition [6] 1.09% | RAM network inhibition [7] -1.14%

ON1C(c2ccc(Cl)cc2Cl)N(O)[C@H]2CCCC[C@H]21 (some centres not stated)
inactive: growth inhibition [1] -6.31% | growth inhibition [2] -5.43% | viability increase [3] -1.27% | viability [4] 101% | viability [5] 100% | inhibition [6] 1.35% | RAM network inhibition [7] 4.97%

Cc1nc(CNS(=O)(=O)c2ccccc2F)cs1
inactive: growth inhibition [1] -2.92% | growth inhibition [2] 0.715% | viability increase [3] -0.6% | viability [4] 94.1% | viability [5] 91.5% | inhibition [6] 0.335% | RAM network inhibition [7] -0.57%
